“And” between values parts separate entries of the source, which are not always exact repeats. Equal entries are not always repeated. Where two headings read alike, the source gives them in different places.
Key:
[1] = system: Escherichia coli strain WP2 uvrA; test: Ames test for mutagenic activity; assay type: cell-based; conditions: reversion of mutations in the tryptophan operon
[2] = Plasma clearance after intravenous dosing; assay type: in vivo, rat (Sprague-Dawley)
Outline: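 Male Sprague-Dawley rats received 1 mg kg−1 test compound intravenously. Plasma levels were measured by the biodistribution LC-MS:MS method: heparinised, chilled plasma, DTT reduction, then reversed-phase ammonium formate/acetonitrile gradient with ESI MRM detection.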

[3] = Oxygen radical absorbance capacity; conditions: Trolox equivalency
[4] = system: rats; test: Oral up/down LD-50 determination, gavage in corn oil; assay type: in vivo, rat (Wistar)
Outline: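 Up/down design in 3 female Wistar rats (206–208 g). Test compound was suspended in corn oil and given by gavage, three times daily to reach the top level. Testing stopped at 5 g kg−1 body weight.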

[5] = Metabolic profiling with human liver microsomes; assay type: in vitro ADME; conditions: incubation with human liver microsomes, MS identification
Outline: (§1)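 Test compound incubated with human or rat liver microsomes. Products separated by HPLC and identified by electrospray MS and MS:MS, using information-dependent acquisition on the parent ion, enhanced product ion scans, and linear ion trap scanning of trapped fragments.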

[6] = Oral absorption, plasma pharmacokinetics after oral gavage; assay type: in vivo, rat (Sprague-Dawley); conditions: for Tmax / half-life: male, Sprague-Dawley, rat, plasma, po
[7] = system: rats injected with HgCl2; assay type: in vivo, rat (Harlan Sprague-Dawley); conditions: for mercury concentration in feces / mercury concentration in urine: 5 day collection, mean ± SEM
Outline: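 Mature male Harlan Sprague-Dawley rats (389–397 g), four groups of six, housed in pairs. HgCl2 was given sc at 4.06 mg kg−1 in saline under brief isoflurane. Test compound (42.3 mg kg−1, DMSO plus PBS) was given sc 20–30 min later. Non-recipients got saline, so each rat had two injections. Rats were weighed before treatment and before day-6 sacrifice; organs were blotted and weighed. Behaviour was recorded.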

[8] = Solubility and stability of NBMI and its Hg complex; assay type: physicochemical
[9] = system: aortic endothelial membranes in culture; conditions: aortic endothelial membranes in culture ref Secor et al. 2011; cited from earlier work
[10] = Metabolic profiling with rat liver microsomes; assay type: in vitro ADME; conditions: incubation with rat liver microsomes, MS identification
Outline: as §1

[11] = Biodistribution of NBMI in plasma and tissues after oral gavage; assay type: in vivo, rat (Sprague Dawley); conditions: for concentration at 1 h / concentration at 2 h / concentration at 8 h / concentration at 24 h: male, Sprague Dawley, rat, 100 mg kg^−1
Outline: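 Twelve-hour-fasted male Sprague-Dawley rats were gavaged with 100 mg kg−1 test compound in corn oil, three per time point. Jugular-cannula blood was taken at 1, 2, 8 and 24 h into heparin and spun at 4°C; tissues were excised and weighed. Samples were DTT-reduced, then analysed by LC-MS:MS: Synergi Polar RP column, ammonium formate pH 3.5/acetonitrile gradient, ESI MRM.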

[12] = Hydroxyl radical absorbance capacity; conditions: Trolox equivalency
[13] = iv 1 mg kg^−1, individual rats 1-3
[14] = iv 1 mg kg^−1, plasma, individual rats 1-3
[15] = Group 2 NBMI only, sc 42.3 mg kg^−1, mean ± St Dev
[16] = Group 4 HgCl2 (4.06 mg kg^−1 sc) + NBMI (42.3 mg kg^−1 sc), mean ± St Dev

O=C(NCCS)c1cccc(C(=O)NCCS)c1 [NBMI, N,N′-bis(2-mercaptoethyl)isophthalamide]
mutagenicity, Ames analysis [1]: non-mutagenic | clearance relative to liver blood flow of a typical rat (3.3 L hr^−1 kg^−1) ([2]; iv 1 mg kg^−1): approximately 30% | Plasma concentration ([2]; iv 1 mg kg^−1, 0.083 hr, individual rats 1-3): 0.535 µg/mL and 0.423 µg/mL | Plasma concentration ([2]; iv 1 mg kg^−1, 0.25 hr, individual rats 1-3): 0.32 µg/mL and 0.254 µg/mL | Plasma concentration ([2]; iv 1 mg kg^−1, 0.5 hr, individual rats 1-3): 0.228 µg/mL and 0.203 µg/mL | Plasma concentration ([2]; iv 1 mg kg^−1, 1 hr, individual rats 1-3): 0.155 µg/mL and 0.124 µg/mL | Plasma concentration ([2]; iv 1 mg kg^−1, 3 hr, individual rats 1-3): 0.0841 µg/mL and 0.0631 µg/mL | Plasma concentration ([2]; iv 1 mg kg^−1, 6 hr, individual rats 1-3): 0.0327 µg/mL and 0.0289 µg/mL | Plasma concentration ([2]; iv 1 mg kg^−1, 24 hr, individual rats 1-3): 0.0066 µg/mL and 0.00884 µg/mL and 0.0037 µg/mL | Co, maximum plasma concentration extrapolated to t=0 [2, 13]: 633 ng/mL and 691 ng/mL and 545 ng/mL | Vss, steady state volume of distribution [2, 13]: 7.2 L/kg and 7.3 L/kg | Co, maximum plasma concentration extrapolated to t=0 ([2]; iv 1 mg kg^−1, mean): 623 ng/mL | CL, clearance [2, 14]: 0.91 L/h/kg and 1.26 L/h/kg | t1/2, half-life [2, 14]: 7.28 h and 5.42 h | concentration at 24 hr ([2]; male, Sprague-Dawley, rat, plasma, iv, 1 mg kg^−1, Plasma concentration, iv 1 mg kg^−1, 24 hr, mean): 0.00638 µg/mL | clearance ([2]; male, Sprague-Dawley, rat, plasma, iv, 1 mg/kg, CL, clearance, iv 1 mg kg^−1, plasma, mean): 1.01 L/h/kg | Vd ([2]; male, Sprague-Dawley, rat, plasma, iv, 1 mg/kg, Vss, steady state volume of distribution, iv 1 mg kg^−1, mean): 6.7 L/kg | half-life ([2]; male, Sprague-Dawley, rat, plasma, iv, 1 mg/kg, t1/2, half-life, iv 1 mg kg^−1, plasma, mean): 6.18 h | ORAC score [3]: 199,000 Trolox units 100g^−1 | LD-50 ([4]; oral gavage in corn oil, female Wistar rats): > 5 g kg^−1 body weight | signs of toxicity in LD-50 study ([4]; up to 5 g NBMI kg^−1 body weight, gavaged 3 times daily): no death or other signs of toxicity with the exception of some diarrhea | metabolites detected [5]: only two NBMI modified structures | Tmax ([6]; 7 mg/kg): 2.3 ± 1.2 h | half-life ([6]; 7 mg/kg): 5.47 ± 1.75 h | Tmax ([6]; 35 mg/kg): 2.3 ± 1.2 h | half-life ([6]; 35 mg/kg): 5.6 ± 1.02 h | absorbance of NBMI into plasma from oral dose ([6]; oral 7 mg kg^−1, estimated against iv 1 mg kg^−1): 13 ± 5.9% | absorbance of NBMI into plasma from oral dose ([6]; oral 35 mg kg^−1, estimated against iv 1 mg kg^−1): 15 ± 3.6% | Body Mass Post Treatment [7, 15]: 374.4 ± 27.7 g | Organ Mass Brain (Post Treatment) [7, 15]: 1.85 ± 0.04 g | Organ Mass Kidney (Post Treatment) [7, 15]: 2.80 ± 0.56 g | Organ Mass Liver (Post Treatment) [7, 15]: 11.7 ± 1.8 g | clinically observed toxic effects ([7]; Group 4 Hg + NBMI versus Hg Only): exhibited no signs of discomfort | Body Mass Post Treatment [7, 16]: 356.9 ± 46.8 g | Organ Mass Brain (Post Treatment) [7, 16]: 1.88 ± 0.10 g | Organ Mass Kidney (Post Treatment) [7, 16]: 3.88 ± 0.69 g | Organ Mass Liver (Post Treatment) [7, 16]: 11.0 ± 2.1 g | mercury concentration in feces ([7]; Hg and NBMI group): 23447±4877 Ppb | mercury concentration in urine ([7]; Hg and NBMI group): 242±52.7 Ppb | mercury concentration in feces ([7]; NBMI Only group): 110±30 Ppb | mercury concentration in urine ([7]; NBMI Only group): 0.30±0.1 Ppb | effect on organ mercury levels ([7]; single sc dose of NBMI, organs 5-6 days after injection): did not reduce the mercury levels in the organs | solubility in 95% ethanol or dimethylsulfoxide (DMSO) [8]: readily dissolves | solubility in water [8]: water insoluble | prevention of damage induced by mercury exposure [9]: very effective prevention of the damage induced by mercury exposure | toxicity on membrane integrity [9]: no toxicity on membrane integrity | metabolites detected [10]: only two NBMI modified structures | concentration at 1 h ([11]; bone marrow, po): 12.5 ± 7.4 ng/g | concentration at 2 h ([11]; bone marrow, po): 65.7 ± 51.6 ng/g | concentration at 8 h ([11]; bone marrow, po): 6.88 ± 0.62 ng/g | concentration at 24 h ([11]; bone marrow, po): 3.76 ± 0.77 ng/g | concentration at 1 h ([11]; brain, po): 6.1 ± 2.6 ng/g | concentration at 2 h ([11]; brain, po): 51.8 ± 43.9 ng/g | concentration at 8 h ([11]; brain, po): 2.57 ± 0.34 ng/g | concentration at 24 h ([11]; brain, po): 2.09 ± 0.41 ng/g | concentration at 1 h ([11]; kidney, po): 61.3 ± 42.7 ng/g | concentration at 2 h ([11]; kidney, po): 145 ± 89.9 ng/g | concentration at 8 h ([11]; kidney, po): 45.1 ± 3.4 ng/g | concentration at 24 h ([11]; kidney, po): 36.9 ± 3.7 ng/g | concentration at 1 h ([11]; liver, po): 165 ± 144 ng/g | concentration at 2 h ([11]; liver, po): 272 ± 274 ng/g | concentration at 8 h ([11]; liver, po): 23.3 ± 2.2 ng/g | concentration at 24 h ([11]; liver, po): 14.2 ± 2.3 ng/g | concentration at 1 h ([11]; plasma, po): 0.588 ± 0.09 µg/mL | concentration at 2 h ([11]; plasma, po): 0.883 ± 0.216 µg/mL | concentration at 8 h ([11]; plasma, po): 0.391 ± 0.014 µg/mL | concentration at 24 h ([11]; plasma, po): 0.118 ± 0.029 µg/mL | concentration at 1 h ([11]; small intestine, po): 7430 ± 3200 ng/g | concentration at 2 h ([11]; small intestine, po): 8530 ± 5320 ng/g | concentration at 8 h ([11]; small intestine, po): 1560 ± 826 ng/g | concentration at 24 h ([11]; small intestine, po): 1040 ± 396 ng/g | concentration at 1 h ([11]; spleen, po): 12.1 ± 5.2 ng/g | concentration at 2 h ([11]; spleen, po): 153 ± 129 ng/g | concentration at 8 h ([11]; spleen, po): 16.8 ± 1.5 ng/g | concentration at 24 h ([11]; spleen, po): 12.7 ± 2.7 ng/g | concentration at 1 h ([11]; subcutaneous fat, oral): 420 ± 419 ng/g | concentration at 2 h ([11]; subcutaneous fat, oral): 683 ± 531 ng/g | concentration at 8 h ([11]; subcutaneous fat, oral): 17.3 ± 7.4 ng/g | concentration at 24 h ([11]; subcutaneous fat, oral): 7 ± 0.7 ng/g | clearance from the body from peak values within 24 hours of ingestion ([11]; oral gavage): about 90% | time of highest concentration in plasma and all tissues ([11]; post ingestion, oral gavage): 2 h | HORAC score [12]: 299,000 Trolox units 100g^−1

Source: article PMC3346673 (Toxicological and environmental chemistry, 2012)
